For experiment [1], the target named is T1, Integrin alpha-4/beta-1 (Homo sapiens, UniProt P05556+P13612). Briefly: Inhibition of VCAM binding to Alpha4-beta1 integrin of human eosinophil cell. The experiment is classed as protein-complex assay.
Experiment [2] deals with T1, Integrin alpha-4/beta-1. Nature of the experiment: Inhibition of Alpha4-beta1 integrin in Jurkat cells. The experiment is classed as cell-based. The essentials:
(§1)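 Calcein-labelled Jurkat cells were allowed to bind human recombinant sVCAM-1 in the presence of serial dilutions of compound, giving IC50. Values are means ± standard error of the number of independent experiments.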

Experiment [3] concerns the target T1, Integrin alpha-4/beta-1. Nature of the experiment: Inhibition of Alpha4-beta1 integrin in Jurkat cells (Not active). The experiment is classed as cell-based. In outline:
as §1

In experiment [4] the target is T1, Integrin alpha-4/beta-1. Nature of the experiment: Inhibition of human recombinant sVCAM-1 binding to alpha4-beta1 integrin (VLA-4) in ELISA. The experiment is classed as protein-complex assay. Background: An ELISA detects its analyte on a solid surface through an enzyme-linked reagent.

T1 sequence (P05556 whole entry): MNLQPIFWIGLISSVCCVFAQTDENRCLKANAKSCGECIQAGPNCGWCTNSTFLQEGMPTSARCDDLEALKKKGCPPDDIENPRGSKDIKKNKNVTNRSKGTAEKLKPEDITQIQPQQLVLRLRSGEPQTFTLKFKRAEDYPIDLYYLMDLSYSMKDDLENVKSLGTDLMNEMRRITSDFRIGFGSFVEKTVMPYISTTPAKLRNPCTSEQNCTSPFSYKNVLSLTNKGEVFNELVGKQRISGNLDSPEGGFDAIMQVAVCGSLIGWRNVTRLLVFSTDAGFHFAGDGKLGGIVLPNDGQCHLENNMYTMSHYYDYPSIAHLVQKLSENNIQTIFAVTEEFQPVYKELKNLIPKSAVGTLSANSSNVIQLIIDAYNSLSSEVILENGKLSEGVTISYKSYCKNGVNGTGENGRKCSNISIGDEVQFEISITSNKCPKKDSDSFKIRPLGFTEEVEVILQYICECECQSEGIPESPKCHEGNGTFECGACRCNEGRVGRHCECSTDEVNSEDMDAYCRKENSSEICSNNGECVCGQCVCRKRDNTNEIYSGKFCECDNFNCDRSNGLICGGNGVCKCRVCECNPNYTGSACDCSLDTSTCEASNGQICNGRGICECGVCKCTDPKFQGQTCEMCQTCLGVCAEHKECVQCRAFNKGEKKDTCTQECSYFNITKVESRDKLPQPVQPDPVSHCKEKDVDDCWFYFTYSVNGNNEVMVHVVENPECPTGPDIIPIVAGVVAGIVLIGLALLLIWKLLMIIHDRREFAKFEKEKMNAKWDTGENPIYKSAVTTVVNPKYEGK
T1 sequence (P13612 whole entry): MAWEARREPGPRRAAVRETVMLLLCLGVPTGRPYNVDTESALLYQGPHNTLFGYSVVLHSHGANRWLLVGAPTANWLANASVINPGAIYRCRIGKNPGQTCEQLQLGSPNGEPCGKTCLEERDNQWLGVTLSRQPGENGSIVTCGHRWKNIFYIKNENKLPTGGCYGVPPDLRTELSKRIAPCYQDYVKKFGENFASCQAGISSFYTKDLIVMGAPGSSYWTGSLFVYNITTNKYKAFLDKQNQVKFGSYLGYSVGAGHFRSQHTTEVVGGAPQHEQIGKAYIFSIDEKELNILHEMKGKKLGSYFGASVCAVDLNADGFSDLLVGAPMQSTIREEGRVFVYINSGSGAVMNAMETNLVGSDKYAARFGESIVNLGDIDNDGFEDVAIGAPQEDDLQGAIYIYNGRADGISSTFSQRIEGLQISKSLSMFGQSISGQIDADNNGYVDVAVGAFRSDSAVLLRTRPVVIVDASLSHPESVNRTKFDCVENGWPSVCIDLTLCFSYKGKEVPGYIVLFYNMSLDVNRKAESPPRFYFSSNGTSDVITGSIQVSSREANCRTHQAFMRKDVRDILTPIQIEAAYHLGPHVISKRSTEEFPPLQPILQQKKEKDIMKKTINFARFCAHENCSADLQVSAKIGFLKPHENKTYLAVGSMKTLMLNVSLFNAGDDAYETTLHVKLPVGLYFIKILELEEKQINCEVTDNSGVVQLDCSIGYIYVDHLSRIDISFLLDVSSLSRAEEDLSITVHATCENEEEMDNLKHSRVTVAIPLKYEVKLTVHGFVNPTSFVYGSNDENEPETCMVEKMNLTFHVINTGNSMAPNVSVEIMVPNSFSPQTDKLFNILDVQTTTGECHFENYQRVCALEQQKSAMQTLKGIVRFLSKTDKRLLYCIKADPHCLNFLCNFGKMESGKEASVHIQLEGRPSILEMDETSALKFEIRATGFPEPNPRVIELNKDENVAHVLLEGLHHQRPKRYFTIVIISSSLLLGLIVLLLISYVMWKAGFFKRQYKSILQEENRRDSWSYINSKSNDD

In general, IC50 refers to the midpoint of a concentration-inhibition curve. For `Cc1ccccc1NC(=O)Nc1ccc(CC(=O)N[C@@H](CC(C)C)C2=NOC(CCC(=O)O)(CCC(=O)O)C2)cc1`, the results for the IC50 on Integrin alpha-4/beta-1 [1] and on Integrin alpha-4/beta-1 [2] were 0.347 µM and 0.067 µM, respectively.
In the same order, the values of `Cc1ccccc1NC(=O)Nc1ccc(CC(=O)N[C@@H](CC(C)C)C2=NOC(CCC(=O)O)C2)cc1` (stereo partly drawn) are 0.495 µM and 0.088 µM.
As for `COc1cc(CC(=O)N[C@@H](CC(C)C)c2cc(CCC(=O)O)on2)ccc1NC(=O)Nc1ccccc1C`, the IC50 is 0.001 µM at Integrin alpha-4/beta-1 [1] and 0.00069 µM on Integrin alpha-4/beta-1 [2].
Turning to `Cc1ccccc1NC(=O)Nc1ccc(CC(=O)N[C@@H](CC(C)C)c2cc(CCC(=O)O)on2)cc1`, the results for the IC50 at Integrin alpha-4/beta-1 [1] and at Integrin alpha-4/beta-1 [2] were 0.143 µM and 0.027 µM, respectively.
Turning to `Cc1ccccc1NC(=O)Nc1ccc(CC(=O)N[C@@H](CC(C)C)c2cc(-c3cccc(C(=O)O)c3)on2)cc1`, on Integrin alpha-4/beta-1 [3], the IC50 entry is “Not Active”.
The molecule `Cc1ccccc1NC(=O)Nc1ccc(CC(=O)N[C@@H](CC(C)C)c2ncc(CC(=O)O)s2)cc1` returned an IC50 against Integrin alpha-4/beta-1 [2] of 2.4 µM.
As to `Cc1ccccc1NC(=O)Nc1ccc(CC(=O)N[C@@H](CC(C)C)c2ncc(CCC(=O)O)o2)cc1`, the IC50 worked out at 0.171 µM at Integrin alpha-4/beta-1 [1] and 0.045 µM at Integrin alpha-4/beta-1 [2].
On to `Cc1ccccc1NC(=O)Nc1ccc(CC(=O)N[C@@H](CC(C)C)c2ncc(CCC(N)=O)s2)cc1`, for which the IC50 result at Integrin alpha-4/beta-1 [4] is recorded as “Not Active”.
Consider `Cc1ccccc1NC(=O)Nc1ccc(CC(=O)N[C@@H](CC(C)C)c2nc(CCC(=O)O)cs2)cc1`, for which the IC50 on Integrin alpha-4/beta-1 [2] turned out to be 2.04 µM.
As to `Cc1ccccc1NC(=O)Nc1ccc(CC(=O)N[C@@H](CC(C)C)c2cc(-c3ccccc3C(=O)O)on2)cc1`, the IC50 entry on Integrin alpha-4/beta-1 [3] was “Not Active”.
The molecule `Cc1ccccc1NC(=O)Nc1ccc(CC(=O)N[C@@H](CC(C)C)c2cc(CCCC(=O)O)on2)cc1` returned an IC50 at Integrin alpha-4/beta-1 [2] of 1.8 µM.
Turning to `Cc1ccccc1NC(=O)Nc1ccc(CC(=O)N[C@@H](CC(C)C)c2ncc(CCC(=O)O)s2)cc1`, the IC50 at Integrin alpha-4/beta-1 [1] was determined as 0.18 µM; against Integrin alpha-4/beta-1 [2], 0.016 µM.

The record behind these values is ChEMBL document CHEMBL1133975, “Isoxazolyl, oxazolyl, and thiazolylpropionic acid derivatives as potent alpha(4)beta(1) integrin antagonists” (Bioorg Med Chem Lett, 2001).
